# TAAR1 antagonist: human TAAR1 antagonists, primary screen, Fluo-8 calcium fluorescence, CHO RD-HGA16 cells. inhibition, % at 3 µM. antagonist. Trace amine-associated receptor 1 (Homo sapiens), Q96RJ0. 360,000 tested, 1.5% active;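 active = inhibition above a per-plate cutoff, the mean inhibition of test compounds on that plate plus 3 SD, cut at about 49% in these data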;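 note: 0% = DMSO plus EC80 beta-PEA response and 100% = DMSO alone without agonist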
# Target sequence (Q96RJ0 whole entry, looked up): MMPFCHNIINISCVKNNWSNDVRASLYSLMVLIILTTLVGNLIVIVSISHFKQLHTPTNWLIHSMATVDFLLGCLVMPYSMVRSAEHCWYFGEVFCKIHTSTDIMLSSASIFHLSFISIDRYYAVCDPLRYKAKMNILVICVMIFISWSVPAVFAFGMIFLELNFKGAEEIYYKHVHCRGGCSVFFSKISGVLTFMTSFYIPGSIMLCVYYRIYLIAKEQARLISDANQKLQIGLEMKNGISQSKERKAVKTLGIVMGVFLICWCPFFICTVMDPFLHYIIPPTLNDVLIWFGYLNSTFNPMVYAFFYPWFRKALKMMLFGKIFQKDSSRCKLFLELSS
#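 Test system – hTAAR1-expressing CHO RD-HGA16 cells, Gα16-coupled · Also added – β-PEA at EC80 concentration, post-compound challenge · Compound – 3 µM, single point · Incubation – dye loading 75 min at 37 °C, then 30 min room temperature · Measured by – Fluo-8 intracellular calcium dye fluorescence, real-time kinetic reads · Benchmarks – vehicle and agonist controls · Replicates – singlicate, one well per test compound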
# CHRM4 antagonist: human M4 muscarinic receptor antagonists, primary screen, CHO cells, Fluo-8 calcium fluorescence; CHO-hM4 cells, ACh EC80; inhibition, % at 3 µM; 360,000 tested, 0.73% active; AID 624125, 2012;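 active = inhibition above its plate's cutoff, the mean inhibition of sample wells plus 3 SD, cut at about 27% in these data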;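 note: 0% = acetylcholine EC80 with DMSO and 100% = DMSO without agonist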
# M4 ag: human M4 muscarinic receptor agonists, primary screen, CHO-K1 cells, Fluo-8 calcium fluorescence; 360,000 tested, 0.14% active; activation, % at 3 µM; CHO-K1 hM4/Gqi5; vehicle 0%, full acetylcholine response 100%; Muscarinic acetylcholine receptor M4 (Homo sapiens), P08173;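 active = activation above the run mean over all test wells plus 3 SD, cut at about 32% in these data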;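 note: peak over basal fluorescence ratio per well then scaled between controls; 0% = DMSO wells and 100% = acetylcholine at EC100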
# M4 PAM: human M4 muscarinic receptor positive allosteric modulators, primary screen, CHO-K1 cells, Fluo-8 calcium fluorescence | activation, % at 3 µM | CHO-K1 hM4/Gqi5, ACh EC20; 0% = ACh EC20, 100% = maximal ACh | Muscarinic acetylcholine receptor M4 (Homo sapiens), P08173 | 360,000 tested, 0.4% active;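 active = activation above its plate's cutoff, the mean activation of sample wells plus 3 SD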
# TAAR1 agonist: human TAAR1 agonists, primary screen, Fluo-8 calcium fluorescence, CHO RD-HGA16 cells; AID 624467, 2012; vehicle wells 0%, saturating PEA agonist 100%; Trace amine-associated receptor 1 (Homo sapiens), Q96RJ0; activation, % at 3 µM; 360,000 tested, 0.99% active;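 active = activation above the mean activation of all test compounds in the run plus 3 SD, cut at about 38% in these data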
#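 Test system: RD-HGA16 (CHO) cells co-expressing Gα16 and hTAAR1 | Doses: Single dose, 3 µM | Schedule: 17-24 h seeding, 75 min 37 °C dye, 30 min RT | Evaluation: % activation from peak over basal fluorescence ratio, DMSO-to-PEA scaled | Technique: Kinetic Fluo-8 calcium fluorescence | Benchmarks: Low control DMSO, high control PEA (EC100)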
# * marks the source's active call; other numbers are inactive results; / = not tested or not shown. Shown are actives, neighbours in structure and some others; about 3% of the full set was active somewhere.
SMILES,TAAR1 antagonist,CHRM4 antagonist,M4 ag,M4 PAM,TAAR1 agonist
O=c1c2ccccc2[nH]c(=S)n1C1CCCCC1,26,-1,0,7,40*
CCN(C1CCS(=O)(=O)C1)S(=O)(=O)c1ccc(OC)c(OC)c1 (configuration not stated),-7,-8,1,23*,0
FC(F)(F)c1cc(Cl)c2nc(-c3ccco3)c(Cc3ccccc3C(F)(F)F)n2c1,36,45*,4,-9,6
CS(=O)(=O)Nc1ccc2c(c1)[C@H]1C[C@H](CC(=O)NCc3ccccc3)O[C@H](CO)[C@H]1O2,3,-2,1,4,0
CC[N+](CC)(CC)CCOc1ccc(/C=C/c2ccccc2)cc1,-2,27*,1,-14,15
CN(C)C=Nc1nonc1-c1ccccc1,-24,2,2,14,9
CCCCN1C(=O)C(CC(=O)NCCN2CCOCC2)CC(C(=O)N(CC)CC)=C1C (configuration not stated),-8,-1,1,2,2
Clc1ccc(OCCN2CCN(c3ncnc4sccc34)CC2)cc1,17,35*,12,-17,13
Cc1nn(-c2nc3ccccc3s2)c(C)c1Oc1ccccc1O,/,32*,37*,-30,/
c1ccc(COCCN2CCN(CCOCc3ccccc3)CC2)cc1,/,1,1,-8,/
CCOc1ccc(C(C(=O)NCC2CCCO2)N(Cc2cccc(OC)c2)C(=O)c2snc(C(N)=O)c2N)cc1 (configuration not stated),28,-3,2,-7,11
COc1ccc(C(=O)OCCNC(=O)c2c(Cl)nc3ccccn23)cc1,26,-1,10,-9,11
Cn1cc(C(=O)c2cccc(Cl)c2Cl)cc1C#N,6,-5,1,-3,6
CCCCC(CC)CNC(=O)C1CC=CCC1C(=O)O (configuration not stated),4,-2,0,-8,37*
Cc1ccc(CN2C(=O)CCC2C(=O)NC2CC2)cc1 (configuration not stated),19,-8,0,26*,3
OC(C#CCN1CCCCC1)(c1ccccc1)c1ccccc1,-13,100*,2,-18,1
CCCOc1ccc(NC(=O)c2c(-c3ccccc3)noc2C)cc1,2,-3,1,4,-3
COC(=O)[C@]12C[C@H](CC(=O)NCC3CCCCC3)C(=O)N(Cc3ccc4c(c3)OCO4)C1=C[C@H](C(C)(C)C)O[C@@H]2C,-21,/,/,/,-1
O=C(Nc1ccc(C(=O)N2CCOCC2)cc1)c1cc(-c2cccnc2)nc2ccc(Cl)cc12,38,-9,17,-6,13
CCN(CC)c1ccc(/C=C/c2ccc3ccc(OC)cc3[n+]2CC)cc1,6,36*,22,-15,7
Cc1cc(=O)oc2c(CN(CC(C)C)CC(C)C)c(O)ccc12,-4,/,/,/,-3
CC(C)CN(C(=O)CCNC(=O)c1ccc(Cl)cc1)C1CCS(=O)(=O)C1 (configuration not stated),-6,0,1,3,1
CCN(CC)CCNC(=O)c1ccc(NC(=O)c2cccc(S(=O)(=O)N3c4ccccc4CC3C)c2)cc1 (configuration not stated),-6,97*,1,-16,14
Cc1ccc(S(=O)(=O)N2CCCc3nc(C)c(C)cc32)cc1,-19,/,/,/,-1
N#Cc1ccc(-c2nc3ccc(Br)cc3c(=O)n2O)cc1,-28,-4,1,6,6
SMILES,TAAR1 antagonist,CHRM4 antagonist,M4 ag,M4 PAM,TAAR1 agonist
O=C(Nc1cccc(OC(F)(F)F)c1)C1Cc2c(-c3ccccc3Oc3ccccc3)ccnc2O1 (configuration not stated),9,14,0,-5,6
COc1ccccc1CCNC(=O)c1ccoc1C,16,-12,3,4,40*
CC1C(=O)N(Cc2ccccc2F)c2ccccc2N1C(=O)c1c(F)cccc1F (configuration not stated),52*,-3,12,-11,5
COC(=O)C(Cc1ccc(OC(=O)c2ccccc2C)cc1)N1Cc2ccccc2C1=O (configuration not stated),52*,-12,7,-14,15
C=CCC[C@@H](Cc1ccc(F)cc1)C(=O)OC[C@@H](NC(=O)[C@@H](CC=C)CC(=O)N(CCO)Cc1ccccc1)c1ccccc1,37,5,2,-1,10
O=C(N/N=C/c1ccco1)C1CC1(c1ccccc1)c1ccccc1 (configuration not stated),17,28*,-1,11,2
C[C@H](CO)N1C[C@H](C)[C@@H](CN(C)S(=O)(=O)c2ccc(Cl)cc2)Oc2ccc(NS(=O)(=O)c3ccccc3)cc2CC1=O,8,-15,3,9,6
O=C(Cc1ccccc1)Nn1c(O)c(/C=C2\C=Nc3ccccc32)sc1=S,54*,11,18,-9,22
Cc1cccc(C=NNc2cc(C)c3cccc(C)c3n2)n1,0,/,/,/,0
COCCN(CCOC)C(=O)[C@@H](Cc1ccccc1)NC(=O)[C@H]1O[C@@H](n2ccc(N)nc2=O)[C@H](O)[C@@H]1O,-16,/,/,/,0
COc1ccc(OCc2nn3c(-c4cccc(OC)c4)nnc3s2)cc1,6,-13,2,21*,16
CCn1c(=S)[nH]c2c(=O)n(C)c(=O)n(C)c21,-23,-4,0,2,4
Cc1sc2nc(CSCC(=O)Nc3ccccc3C#N)[nH]c(=O)c2c1C,4,-6,1,38*,-1
Cc1ccc([C@H]2C[C@]34CN(Cc5ccccc5)S(=O)(=O)[C@H]3C[C@H]2O4)cc1,1,/,/,/,0
CCCCCCn1c(=O)n2n(c1=O)C[C@]1(OC(=O)NCc3ccco3)CN(S(=O)(=O)c3ccc(C)cc3)C[C@]1(O)C2,-22,-26,3,0,1
CCOC(=O)CC[C@H](NC(=O)Cn1cnc2c(NCc3ccccc3)ncnc21)C(=O)OCC,-10,-11,1,1,1
CCCCNc1c(-c2cccc(-c3ccc(OC)cc3)c2)nc2cc(C)ccn12,55*,42*,15,-13,8
CC(C)C[C@H](NC(=O)c1nc[nH]c1C(=O)NCCCCCNC(=O)OC(C)(C)C)C(=O)OC(C)(C)C,-3,50*,4,-14,2
O=C(CC(O)(c1ccccc1)C(F)(F)C(F)F)c1cccs1 (configuration not stated),13,-4,-2,-3,2
O=C(Nc1cccc(S(=O)(=O)Nc2ccc(Cl)cc2)c1)c1ccc(Cl)nc1,42,30*,16,-15,24
COc1ccc([N+](=O)[O-])cc1NC(=S)NC(NC(=O)C(c1ccccc1)c1ccccc1)C(Cl)(Cl)Cl (configuration not stated),15,27*,5,-5,10
